{"data": "Results gathered from unrelated publications", "IRAK4": "Interleukin-1 receptor-associated kinase 4 (IRAK4, Homo sapiens, UniProt Q9NWZ3)", "P2RY14": "P2Y purinoceptor 14 (P2RY14, Homo sapiens, UniProt Q15391)", "TGFBR1": "TGF-beta receptor type-1 (TGFBR1, Homo sapiens, UniProt P36897)", "note": "Lines come from different studies, so protocols differ. pIC50: −log10 of the molar value."}
{"Structure (SMILES)": "C#Cc1cnc(Nc2ccc(CO)cc2)nc1Nc1ccccc1C(=O)NC", "target": "IRAK4", "assay": "enzyme activity, inhibitor, radiometric", "pIC50": 9.29}
{"Structure (SMILES)": "CC(C)OC(=O)[C@H](Cc1c[nH]c2ccccc12)NC(=O)c1cccs1", "target": "P2RY14", "assay": "cAMP, antagonist", "pIC50": 7.34}
{"Structure (SMILES)": "CNC(=O)c1ccccc1Nc1nc(Nc2ccnc(CO)c2)ncc1Cl", "target": "IRAK4", "assay": "enzyme activity, inhibitor, radiometric", "pIC50": 7.94}
{"Structure (SMILES)": "O=C(COc1ccccc1)N[C@@H](Cc1c[nH]c2ccccc12)C(=O)O", "target": "P2RY14", "assay": "cAMP, antagonist", "pIC50": 7.72}
{"Structure (SMILES)": "COC(=O)/C=C/c1ccc(OCCN(C)c2ccccc2)cc1", "target": "Fatty acid CoA ligase Acsl3 (ACSL3, Homo sapiens, UniProt O95573)", "assay": "enzyme activity, inhibitor", "pIC50": "< 4.30"}
{"Structure (SMILES)": "O=C(O)c1cc(-c2ccc(-n3cc(CCO)nn3)cc2)c2ccc(-c3ccc(C(F)(F)F)cc3)cc2c1", "target": "P2RY14", "assay": "ligand displacement in cells, flow cytometry", "pIC50": 6.82}
{"Structure (SMILES)": "Nc1ncnc2c1ncn2[C@@H]1O[C@H](CSCC[C@H](N)C(=O)O)[C@@H](O)[C@H]1O", "target": "Histone-lysine N-methyltransferase, H3 lysine-36 specific (NSD1, Homo sapiens, UniProt Q96L73)", "assay": "enzyme activity, inhibitor", "pIC50": 5.20}
{"Structure (SMILES)": "C=CCC1c2ccc(OC)c(OC)c2CN2CCc3cc4c(cc3C12)OCO4 (stereo not shown)", "target": "P2X purinoceptor 7 (P2RX7, Homo sapiens, UniProt Q99572)", "assay": "ion current, patch clamp", "pIC50": 6.33}
{"Structure (SMILES)": "O=C(O)c1cc(-c2ccc(-n3ccnn3)cc2)cc(-n2cc(-c3ccc(C(F)(F)F)cc3)nn2)c1", "target": "P2RY14", "assay": "ligand displacement in cells, flow cytometry", "pIC50": 5.69}
{"Structure (SMILES)": "CS(=O)(=O)c1ccccc1Nc1nc(Nc2ccnc(CO)c2)ncc1Cl", "target": "IRAK4", "assay": "enzyme activity, inhibitor, radiometric", "pIC50": 6.97}
{"Structure (SMILES)": "O=C(NO)c1ccc(Cn2cnc3c(Nc4cccc([N+](=O)[O-])c4)ncnc32)cc1", "target": "Histone deacetylase 3 (HDAC3, Homo sapiens, UniProt O15379)", "assay": "enzyme activity, inhibitor, fluorescence", "pIC50": "> 8.70"}
{"Structure (SMILES)": "O=C(O)c1cc(-c2ccc(-n3ccnn3)cc2)c2ccc(-c3ccc(C(F)(F)F)cc3)cc2c1", "target": "P2RY14", "assay": "ligand displacement in cells, flow cytometry", "pIC50": 7.61}
{"Structure (SMILES)": "Cc1ccc(OCC(=O)N[C@@H](Cc2c[nH]c3ccccc23)C(=O)OC(C)C)cc1", "target": "P2RY14", "assay": "cAMP, antagonist", "pIC50": 8.92}
{"Structure (SMILES)": "CS(=O)(=NC#N)c1ccccc1Nc1nc(Nc2ccc(CO)nc2)ncc1Cl (stereo not shown)", "target": "IRAK4", "assay": "enzyme activity, inhibitor, radiometric", "pIC50": 7.72}
{"Structure (SMILES)": "O=C(O)c1cc(-c2ccc(-c3ccncc3)cc2)c2ccc(-c3ccc(C(F)(F)F)cc3)cc2c1", "target": "P2RY14", "assay": "ligand displacement in cells, flow cytometry", "pIC50": 7.39}
{"Structure (SMILES)": "Oc1ccccc1-c1n[nH]cc1-c1ccnc2ccccc12", "target": "TGFBR1", "assay": "enzyme activity, inhibitor, radiometric", "pIC50": 5.13}
{"Structure (SMILES)": "Cn1cc(C2=C(c3cn(CCCSC(=N)N)c4ccccc34)C(=O)NC2=O)c2ccccc21", "target": "Homeodomain-interacting protein kinase 1 (HIPK1, Homo sapiens, UniProt Q86Z02)", "assay": "enzyme activity, inhibitor", "pIC50": 5.54}
{"Structure (SMILES)": "Cn1cc(-c2ccnc3ccccc23)c(-c2ccccn2)n1", "target": "TGFBR1", "assay": "enzyme activity, inhibitor, radiometric", "pIC50": 6.12}
{"Structure (SMILES)": "Cn1nccc1-c1ccc(-c2cc(C(=O)O)cc3cc(-c4ccc(C(F)(F)F)cc4)ccc23)cc1", "target": "P2RY14", "assay": "ligand displacement in cells, flow cytometry", "pIC50": 7.31}
{"Structure (SMILES)": "C#Cc1cnc(Nc2ccnc(CO)c2)nc1Nc1ccccc1S(C)(=O)=NC#N (stereo not shown)", "target": "IRAK4", "assay": "enzyme activity, inhibitor, radiometric", "pIC50": 8.35}
{"Structure (SMILES)": "CC(C)OC(=O)[C@H](Cc1c[nH]c2ccccc12)NC(=O)c1ccc2ncccc2c1", "target": "P2RY14", "assay": "cAMP, antagonist", "pIC50": 7.97}
{"Structure (SMILES)": "CNC(=O)c1ccccc1Nc1nc(Nc2ccc(CO)nc2)ncc1Cl", "target": "IRAK4", "assay": "enzyme activity, inhibitor, radiometric", "pIC50": 7.68}
{"Structure (SMILES)": "CC(C)OC(=O)[C@H](Cc1c[nH]c2ccccc12)NC(=O)c1ccco1", "target": "P2RY14", "assay": "cAMP, antagonist", "pIC50": 7.67}
{"Structure (SMILES)": "Cc1cc2c(cc1C)N[C@H](c1ccccc1)[C@@H](O)C(=O)N2", "target": "Tyrosine-protein kinase JAK3 (JAK3, Homo sapiens, UniProt P52333)", "assay": "enzyme activity, inhibitor, ELISA", "pIC50": 5.94}
{"Structure (SMILES)": "CNC(=O)c1ccccc1Nc1nc(Nc2ccc(CO)cc2)ncc1Cl", "target": "IRAK4", "assay": "enzyme activity, inhibitor, radiometric", "pIC50": 8.60}
